Laboratory results reported in article PMC6923801 (Journal of medicinal chemistry, 2019).

Key:
[1] = system: human GPCRome (318 GPCRs); assay: PRESTO-Tango GPCRome off-target agonist screen; format: cell-based; conditions: 1 μM
Outline: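 HTLA cells were plated in DMEM + 2% dFBS overnight, then transfected overnight with receptor Tango constructs (15 ng/well) by in-plate PEI. Test compound was added without medium change and left overnight. Bright-Glo luminescence was read after 20 min at room temperature and expressed as fold of basal, using quadruplicate basal and sample wells. Controls were D2 with 100 nM quinpirole and untransfected cells.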

5-HT2B receptors = 5-HT2B receptors (Homo sapiens, UniProt P41595); assay: Calcium release functional assay at 5-HT2B receptors; format: cell-based
Sequence of 5-HT2B receptors (P41595 whole entry): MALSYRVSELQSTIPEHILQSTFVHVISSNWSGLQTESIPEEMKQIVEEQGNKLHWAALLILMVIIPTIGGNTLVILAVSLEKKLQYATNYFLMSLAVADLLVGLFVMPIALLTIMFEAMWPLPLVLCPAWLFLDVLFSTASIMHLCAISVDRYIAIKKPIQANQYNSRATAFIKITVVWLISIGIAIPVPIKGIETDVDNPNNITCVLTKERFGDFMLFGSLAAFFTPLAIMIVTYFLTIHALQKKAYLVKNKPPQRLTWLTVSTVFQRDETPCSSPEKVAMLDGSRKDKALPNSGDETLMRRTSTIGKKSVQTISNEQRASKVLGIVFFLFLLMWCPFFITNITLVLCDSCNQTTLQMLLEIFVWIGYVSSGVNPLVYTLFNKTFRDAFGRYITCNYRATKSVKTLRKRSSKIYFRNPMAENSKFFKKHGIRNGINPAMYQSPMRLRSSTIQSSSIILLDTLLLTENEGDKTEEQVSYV
Outline: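 HEK293 cells stably expressing 5-HT2B were plated in DMEM with 1% dFBS overnight (16–20 h). They were loaded with Fluo-4 Direct dye for 1 h at 37 °C in HBSS with 20 mM HEPES and 2.5 mM probenecid, pH 7.40. Drug dilutions contained 1 mg/mL BSA and 0.1 mg/mL ascorbic acid. Fluorescence was read 1/s for 2 min, with 10 s baseline. Read-out was peak fold of basal within the first minute.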

human GPR68 = human GPR68 (Homo sapiens, UniProt Q15743); assay: GloSensor cAMP assay, proton-mediated Gs-cAMP production at human GPR68; format: cell-based; conditions: for Δ: difference of Log(αβ/KB) from that of 1; for Δ / fold increased allosteric activity (log(αβ/KB)) compared to 1 / −Log (KB) / Log (αβ/KB): human GPR68; for Log (α): affinity cooperativity; for Log (α) / Log (β): human GPR68, HEK293T, Gs-cAMP; for Log (α) / −Log (KB) / Log (αβ/KB) / Log (β): mean ± SEM; for −Log (KB): allosteric binding affinity from functional assay; for Log (αβ/KB): allosteric index; for Log (β): efficacy cooperativity; for PAM activity at GPR68: inactive analogues
Sequence of human GPR68 (Q15743 whole entry): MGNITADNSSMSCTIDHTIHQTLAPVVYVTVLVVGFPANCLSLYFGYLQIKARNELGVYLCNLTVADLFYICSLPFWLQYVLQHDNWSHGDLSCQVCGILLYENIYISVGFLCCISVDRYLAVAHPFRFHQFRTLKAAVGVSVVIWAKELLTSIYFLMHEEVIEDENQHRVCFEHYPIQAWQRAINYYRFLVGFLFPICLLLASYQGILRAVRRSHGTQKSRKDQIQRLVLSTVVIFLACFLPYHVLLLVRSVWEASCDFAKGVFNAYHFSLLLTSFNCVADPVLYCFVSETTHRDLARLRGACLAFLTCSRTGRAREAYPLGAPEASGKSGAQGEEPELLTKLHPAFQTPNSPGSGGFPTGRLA
Outline: (§1)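 HEK293T cells were transiently transfected with receptor and GloSensor cAMP plasmids, overnight (16–20 h). Cells were plated on poly-L-Lys in DMEM + 1% dFBS for 6–24 h, then loaded with 3.5 mM luciferin (HBSS, 20 mM TAPS, pH 8.40) for 1 h at 37 °C. Drug was applied in Ca/Mg-free HBSS pH buffers (MES 5.60–6.70, HEPES 6.80–8.20, TAPS 8.30–8.60) with 10 μM Ro 20-1724. Luminescence was read at 20–30 min.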

mouse GPR68 = mouse GPR68 (Mus musculus, UniProt Q8BFQ3); assay: GloSensor cAMP assay at mouse GPR68; format: cell-based; conditions: for Δ: difference of Log(αβ/KB) at mouse GPR68 from the corresponding values at human GPR68
Sequence of mouse GPR68 (Q8BFQ3 whole entry): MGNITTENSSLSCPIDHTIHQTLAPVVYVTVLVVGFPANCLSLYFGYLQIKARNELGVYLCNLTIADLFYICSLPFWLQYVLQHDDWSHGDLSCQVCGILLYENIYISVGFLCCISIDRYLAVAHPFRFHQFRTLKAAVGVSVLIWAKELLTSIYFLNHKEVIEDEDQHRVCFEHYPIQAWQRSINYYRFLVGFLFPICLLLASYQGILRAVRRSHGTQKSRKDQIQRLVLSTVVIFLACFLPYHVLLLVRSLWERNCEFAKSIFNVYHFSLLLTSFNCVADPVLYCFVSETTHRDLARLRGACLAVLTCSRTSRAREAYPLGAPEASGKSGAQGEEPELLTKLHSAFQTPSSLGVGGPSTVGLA
Outline: as §1

GPR65 = GPR65 (Homo sapiens, UniProt Q8IYL9); assay: GloSensor cAMP assay at GPR65; format: cell-based; conditions: proton concentration-response with increasing modulator
Sequence of GPR65 (Q8IYL9 whole entry): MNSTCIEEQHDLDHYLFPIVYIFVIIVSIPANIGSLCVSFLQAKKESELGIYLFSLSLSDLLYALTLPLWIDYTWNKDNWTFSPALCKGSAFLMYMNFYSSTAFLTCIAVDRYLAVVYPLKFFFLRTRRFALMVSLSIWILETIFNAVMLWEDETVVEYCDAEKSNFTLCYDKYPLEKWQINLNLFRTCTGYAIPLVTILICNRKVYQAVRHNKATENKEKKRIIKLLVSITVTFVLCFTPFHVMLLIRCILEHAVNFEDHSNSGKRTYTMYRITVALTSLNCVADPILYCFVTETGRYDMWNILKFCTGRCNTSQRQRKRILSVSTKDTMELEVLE
Outline: as §1

[2] = molecular target: atypical chemokine receptor 3 (ACKR3) (Homo sapiens, UniProt P25106); assay: Tango arrestin recruitment concentration response, ACKR3; format: cell-based
Sequence of atypical chemokine receptor 3 (ACKR3) (P25106 whole entry): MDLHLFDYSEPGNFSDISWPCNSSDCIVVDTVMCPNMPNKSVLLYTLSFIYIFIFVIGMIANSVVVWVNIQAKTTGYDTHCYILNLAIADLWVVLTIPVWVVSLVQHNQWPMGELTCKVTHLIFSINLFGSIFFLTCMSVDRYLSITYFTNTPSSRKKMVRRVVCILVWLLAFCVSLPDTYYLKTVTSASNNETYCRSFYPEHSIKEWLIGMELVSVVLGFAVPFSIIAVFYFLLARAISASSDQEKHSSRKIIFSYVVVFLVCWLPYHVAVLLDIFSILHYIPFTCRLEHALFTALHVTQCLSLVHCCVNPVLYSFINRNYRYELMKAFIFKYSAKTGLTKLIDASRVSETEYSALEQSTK
Outline: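 HTLA cells were transfected overnight with receptor DNA in DMEM + 10% FBS, then plated on poly-L-Lys in DMEM + 1% dFBS. Test compound was added 6 h later and incubated overnight (16–20 h). After removal of medium, Bright-Glo reagent was added and luminescence counted.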

GPR4 = GPR4 (Homo sapiens, UniProt P46093); assay: GloSensor cAMP assay at GPR4; format: cell-based; conditions: proton concentration-response with increasing modulator
Sequence of GPR4 (P46093 whole entry): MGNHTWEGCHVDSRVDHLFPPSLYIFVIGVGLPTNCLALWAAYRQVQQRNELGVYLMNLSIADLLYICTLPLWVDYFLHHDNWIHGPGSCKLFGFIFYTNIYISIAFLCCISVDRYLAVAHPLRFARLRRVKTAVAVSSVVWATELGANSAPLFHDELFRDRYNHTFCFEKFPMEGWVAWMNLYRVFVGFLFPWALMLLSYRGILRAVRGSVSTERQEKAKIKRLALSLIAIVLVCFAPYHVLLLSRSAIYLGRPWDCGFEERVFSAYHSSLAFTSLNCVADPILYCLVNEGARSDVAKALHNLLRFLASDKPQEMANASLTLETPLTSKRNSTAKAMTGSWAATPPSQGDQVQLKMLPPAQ
Outline: as §1

A2A receptors = A2A receptors (Homo sapiens, UniProt P29274); assay: Functional assay at A2A receptors; format: cell-based
Sequence of A2A receptors (P29274 whole entry): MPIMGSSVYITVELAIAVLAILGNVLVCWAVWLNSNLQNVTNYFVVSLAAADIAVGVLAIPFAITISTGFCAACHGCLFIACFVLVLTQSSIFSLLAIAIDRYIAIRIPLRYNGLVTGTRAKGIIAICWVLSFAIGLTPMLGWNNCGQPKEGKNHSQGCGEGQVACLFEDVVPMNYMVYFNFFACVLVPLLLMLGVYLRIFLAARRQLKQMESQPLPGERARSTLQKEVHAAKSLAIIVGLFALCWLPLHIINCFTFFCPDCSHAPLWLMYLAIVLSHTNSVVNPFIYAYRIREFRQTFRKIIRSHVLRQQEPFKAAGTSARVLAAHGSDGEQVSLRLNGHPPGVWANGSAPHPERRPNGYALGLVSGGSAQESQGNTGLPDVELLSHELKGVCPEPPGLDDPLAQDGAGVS

[3] = system: 48 common GPCRs, ion channels, and transporters; assay: Radioligand binding panel of 48 common drug targets
Outline: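 Binding profiling was done by the NIMH PDSP. Targets were first tested at 10 μM in quadruplicate. pKi values were determined for targets with ≥50% inhibition, from at least three independent assays, each in triplicate.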

## Nc1nc(NCCc2ccccc2)nc(-c2cc(Cl)ccc2CO)n1 [Compound 77, (2-(4-Amino-6-(phenethylamino)-1,3,5-triazin-2-yl)-4-chlorophenyl)methanol]
[1]
  off-target agonist activity at human GPCRome: agonist activity at an atypical chemokine receptor 3 (ACKR3)
5-HT2B receptors
  agonist activity at 5-HT2B receptors: no agonist activity
Human GPR68
  Kb: 7.24 µM
  Δ: 0.95
  fold increased allosteric activity (log(αβ/KB)) compared to 1: approximately 10 fold
Mouse GPR68
  Kb: 19.1 µM
  Δ: −0.34
GPR65
  PAM activity at GPR65: no effect or weak activity only at high concentrations
[2]
  agonist type at ACKR3: full agonist activities
GPR4
  PAM activity at GPR4: no effect or weak activity only at high concentrations

## Nc1nc(NCc2ccccc2)nc(-c2cccc(CO)c2)n1 [Compound 20]
Human GPR68
  Log (α): Inactive
  −Log (KB): Inactive
  Log (αβ/KB): Inactive
  Δ: Inactive
  Log (β): Inactive
  PAM activity at GPR68: do not show PAM activity
GPR65
  PAM activity at GPR65: do not show PAM activity
GPR4
  PAM activity at GPR4: do not show PAM activity

## Nc1nc(NCc2ccc(Cl)cc2)nc(-c2ccccc2CO)n1 [Compound 46, (2-(4-Amino-6-((4-chlorobenzyl)amino)-1,3,5-triazin-2-yl)-phenyl)methanol]
[1]
  off-target agonist activity at human GPCRome: no agonist activity
Human GPR68
  Kb: 6.03 µM
  Δ: 0.80
  fold increased allosteric activity (log(αβ/KB)) compared to 1: 6 fold
Mouse GPR68
  Kb: 50.1 µM
  Δ: −0.43
GPR65
  PAM activity at GPR65: no effect or weak activity only at high concentrations
GPR4
  PAM activity at GPR4: no effect or weak activity only at high concentrations
A2A receptors
  EC50: 1.7 µM
  agonist activity at A2A receptors: no agonist activity

## Nc1nc(NCCCc2ccccc2)nc(-c2cc(Cl)ccc2CO)n1 [Compound 78, (2-(4-Amino-6-((3-phenylpropyl)amino)-1,3,5-triazin-2-yl)-4-chlorophenyl)methanol]
[1]
  off-target agonist activity at human GPCRome: agonist activity at an atypical chemokine receptor 3 (ACKR3)
5-HT2B receptors
  agonist activity at 5-HT2B receptors: no agonist activity
Human GPR68
  Kb: 4.47 µM
  Δ: 1.07
  fold increased allosteric activity (log(αβ/KB)) compared to 1: approximately 10 fold
Mouse GPR68
  Kb: 13.8 µM
  Δ: −0.40
GPR65
  PAM activity at GPR65: no effect or weak activity only at high concentrations
[2]
  agonist type at ACKR3: full agonist activities
GPR4
  PAM activity at GPR4: no effect or weak activity only at high concentrations

## CC(=O)c1cccc(-c2nc(N)nc(NCc3ccccc3)n2)c1 [Compound 21, 1-(3-(4-Amino-6-(benzylamino)-1,3,5-triazin-2-yl)phenyl)ethan-1-one]
[1]
  off-target agonist activity at human GPCRome: no off-target agonist activity
Human GPR68
  Log (α): Inactive
  −Log (KB): Inactive
  Log (αβ/KB): Inactive
  Δ: Inactive
  Log (β): Inactive
  PAM activity at GPR68: do not show PAM activity
[3]
  binding affinity to common drug targets: minimal binding affinities

## NCc1ccccc1-c1nc(N)nc(NCc2ccccc2)n1 [Compound 18, 6-(2-(Aminomethyl)phenyl)-N^2-benzyl-1,3,5-triazine-2,4-diamine]
Human GPR68
  Kb: 138 µM
  Δ: −0.30

## Nc1nc(NCCc2ccc(Oc3ccccc3)cc2)nc(-c2ccccc2CO)n1 [Compound 64, (2-(4-Amino-6-((4-phenoxyphenethyl)amino)-1,3,5-triazin-2-yl)-phenyl)methanol]
Human GPR68
  Kb: 10 µM
  Δ: 0.59

## Nc1nc(NCc2ccccc2)nc(-c2cccc(F)c2CO)n1 [Compound 22, (2-(4-Amino-6-(benzylamino)-1,3,5-triazin-2-yl)-6-fluorophenyl)-methanol]
Human GPR68
  Kb: 97.7 µM
  Δ: −0.45

## Nc1nc(NCc2ccccc2Cl)nc(-c2ccccc2CO)n1 [Compound 44, (2-(4-Amino-6-((2-chlorobenzyl)amino)-1,3,5-triazin-2-yl)-phenyl)methanol]
Human GPR68
  Kb: 8.51 µM
  Δ: 0.63

## COc1ccc(-c2nc(N)nc(NCc3ccccc3)n2)c(CO)c1 [Compound 30]
Human GPR68
  Kb: 75.9 µM
  Δ: −0.34

## COc1cccc(CO)c1-c1nc(N)nc(NCc2ccccc2)n1 [Compound 32, (2-(4-Amino-6-(benzylamino)-1,3,5-triazin-2-yl)-3-methoxyphenyl)methanol]
Human GPR68
  Log (α): Weak PAM
  −Log (KB): Weak PAM
  Log (αβ/KB): Weak PAM
  Δ: Weak PAM
  Log (β): Weak PAM

## Nc1nc(NCc2cccc(C(F)(F)F)c2)nc(-c2ccccc2CO)n1 [Compound 48, (2-(4-Amino-6-((3-(trifluoromethyl)benzyl)amino)-1,3,5-triazin-2-yl)phenyl)methanol]
Human GPR68
  Kb: 7.76 µM
  Δ: 0.76

## Nc1nc(NCc2cccc(F)c2)nc(-c2ccccc2CO)n1 [Compound 42, (2-(4-Amino-6-((3-fluorobenzyl)amino)-1,3,5-triazin-2-yl)-phenyl)methanol]
Human GPR68
  Kb: 30.2 µM
  Δ: 0.24

## CNc1nc(NCc2ccccc2)nc(-c2ccccc2CO)n1 [Compound 5]
Human GPR68
  Kb: 30.9 µM
  Δ: 0.05

## Nc1nc(NCc2ccc(OC3CC3)cc2)nc(-c2ccccc2CO)n1 [Compound 58, (2-(4-Amino-6-((4-cyclopropoxybenzyl)amino)-1,3,5-triazin-2-yl)phenyl)methanol]
Human GPR68
  Kb: 8.51 µM
  Δ: 0.46

## Nc1nc(NCCc2ccccc2)nc(-c2ccccc2CO)n1 [Compound 61]
Human GPR68
  Kb: 31.6 µM
  Δ: 0.31

## Nc1nc(NCc2ccc(Oc3ccccc3)cc2)nc(-c2ccccc2CO)n1 [Compound 59, (2-(4-Amino-6-((4-phenoxybenzyl)amino)-1,3,5-triazin-2-yl)-phenyl)methanol]
Human GPR68
  Kb: 6.46 µM
  Δ: 0.83

## Nc1nc(NCc2ccccc2C(F)(F)F)nc(-c2ccccc2CO)n1 [Compound 47, (2-(4-Amino-6-((2-(trifluoromethyl)benzyl)amino)-1,3,5-triazin-2-yl)phenyl)methanol]
Human GPR68
  Kb: 8.91 µM
  Δ: 0.65

## CCOc1ccc(-c2nc(N)nc(NCc3ccccc3)n2)c(CO)c1 [Compound 37, (2-(4-Amino-6-(benzylamino)-1,3,5-triazin-2-yl)-5-ethoxyphenyl)methanol]
Human GPR68
  Kb: 42.7 µM
  Δ: 0.03

## Nc1nc(NCc2ccc(Oc3ccccc3)cc2)nc(-c2cc(Cl)ccc2CO)n1 [Compound 80, (2-(4-Amino-6-((4-phenoxybenzyl)amino)-1,3,5-triazin-2-yl)-4-chlorophenyl)methanol]
Human GPR68
  Kb: 20 µM
  Δ: 0.47

## Cc1cccc(CNc2nc(N)nc(-c3ccccc3CO)n2)c1 [Compound 51, (2-(4-Amino-6-((3-methylbenzyl)amino)-1,3,5-triazin-2-yl)-phenyl)methanol]
Human GPR68
  Kb: 39.8 µM
  Δ: 0.26

## CC(C)Oc1ccc(CNc2nc(N)nc(-c3ccccc3CO)n2)cc1 [Compound 57, (2-(4-Amino-6-((4-isopropoxybenzyl)amino)-1,3,5-triazin-2-yl)-phenyl)methanol]
Human GPR68
  Kb: 10.2 µM
  Δ: 0.38

## Nc1cc(-c2ccccc2CO)nc(NCc2ccccc2)n1 [Compound 10, (2-(6-Amino-2-(benzylamino)pyrimidin-4-yl)phenyl)methanol]
Human GPR68
  Log (α): Weak PAM
  −Log (KB): Weak PAM
  Log (αβ/KB): Weak PAM
  Δ: Weak PAM
  Log (β): Weak PAM

## Nc1nc(NCCCCc2ccccc2)nc(-c2ccccc2CO)n1 [Compound 63]
Human GPR68
  Kb: 3.02 µM
  Δ: 1.04
Mouse GPR68
  Kb: 12.3 µM

## Cc1ccccc1-c1nc(N)nc(NCc2ccccc2)n1 [Compound 14, N^2-Benzyl-6-(o-tolyl)-1,3,5-triazine-2,4-diamine]
Human GPR68
  Log (α): Weak PAM
  −Log (KB): Weak PAM
  Log (αβ/KB): Weak PAM
  Δ: Weak PAM
  Log (β): Weak PAM

## COc1cccc(-c2nc(N)nc(NCc3ccccc3)n2)c1CO [Compound 29, (2-(4-Amino-6-(benzylamino)-1,3,5-triazin-2-yl)-6-methoxyphenyl)methanol]
Human GPR68
  Kb: 69.2 µM
  Δ: −0.45
